One block for each molecule: values may come before it.
Key:
[1] = target: T1, P-selectin (Homo sapiens) (UniProt P16109); experiment: In vitro inhibitory activity against sialyl Lewis X expressing HL60 cell binding Selectin P at 4 mM concentration; type: cell-based; conditions: HL-60
T1 sequence (whole entry): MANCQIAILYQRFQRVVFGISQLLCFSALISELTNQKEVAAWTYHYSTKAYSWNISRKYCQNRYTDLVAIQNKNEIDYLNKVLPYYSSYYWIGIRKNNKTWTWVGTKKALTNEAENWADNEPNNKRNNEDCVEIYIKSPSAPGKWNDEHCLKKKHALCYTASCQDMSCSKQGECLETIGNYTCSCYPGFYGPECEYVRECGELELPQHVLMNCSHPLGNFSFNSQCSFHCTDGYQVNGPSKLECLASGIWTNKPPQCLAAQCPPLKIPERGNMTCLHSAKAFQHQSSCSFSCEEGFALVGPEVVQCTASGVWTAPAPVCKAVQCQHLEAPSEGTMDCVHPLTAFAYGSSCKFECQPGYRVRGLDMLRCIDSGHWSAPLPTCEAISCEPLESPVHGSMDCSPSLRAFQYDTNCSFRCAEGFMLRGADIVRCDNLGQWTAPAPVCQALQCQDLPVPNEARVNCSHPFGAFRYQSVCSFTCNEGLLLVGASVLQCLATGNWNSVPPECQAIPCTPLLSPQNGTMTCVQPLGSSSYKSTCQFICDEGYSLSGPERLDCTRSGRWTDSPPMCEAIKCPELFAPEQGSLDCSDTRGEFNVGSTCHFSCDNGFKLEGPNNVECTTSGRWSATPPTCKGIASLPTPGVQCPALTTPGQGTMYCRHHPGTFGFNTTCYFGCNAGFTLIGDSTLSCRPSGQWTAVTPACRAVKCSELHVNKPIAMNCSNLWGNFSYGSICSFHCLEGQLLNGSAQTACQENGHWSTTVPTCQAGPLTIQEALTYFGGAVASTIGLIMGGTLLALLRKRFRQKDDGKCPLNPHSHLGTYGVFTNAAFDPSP

[2] = target: T2, E-selectin (Homo sapiens, UniProt P16581); experiment: In vitro inhibition of HL60 (human leukemia) cell binding to human recombinant e-selectin.; type: cell-based, HL-60
T2 sequence (P16581 whole entry): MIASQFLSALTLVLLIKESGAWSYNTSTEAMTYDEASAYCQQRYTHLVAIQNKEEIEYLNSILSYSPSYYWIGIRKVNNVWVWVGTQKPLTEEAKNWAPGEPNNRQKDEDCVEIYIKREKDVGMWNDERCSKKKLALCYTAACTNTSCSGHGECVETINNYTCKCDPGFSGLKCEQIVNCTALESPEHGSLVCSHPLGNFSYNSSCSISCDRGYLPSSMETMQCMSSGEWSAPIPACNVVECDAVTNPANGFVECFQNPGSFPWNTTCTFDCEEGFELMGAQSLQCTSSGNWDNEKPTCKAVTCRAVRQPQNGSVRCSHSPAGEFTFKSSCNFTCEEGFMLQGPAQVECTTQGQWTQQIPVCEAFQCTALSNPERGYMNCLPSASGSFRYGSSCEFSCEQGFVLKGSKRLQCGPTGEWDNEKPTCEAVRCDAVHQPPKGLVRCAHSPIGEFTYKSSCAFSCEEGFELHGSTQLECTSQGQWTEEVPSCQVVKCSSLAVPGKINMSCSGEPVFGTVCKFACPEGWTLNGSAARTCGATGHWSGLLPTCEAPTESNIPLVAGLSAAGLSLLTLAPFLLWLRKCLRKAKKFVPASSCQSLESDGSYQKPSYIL
In short: (§1)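 Human E-selectin (lectin, EGF and two complement repeats) fused to mouse IgG was captured on anti-mouse IgG magnetic beads overnight at 4 °C. Wells were pre-blocked with 3% BSA/PBS. Compound in PBS was mixed with calcein-labelled HL60 cells (10⁷/mL, RPMI 1640 + 10% FCS) and beads (4 × 10⁶/mL) for 10 min at room temperature. Unbound cells were removed magnetically with two PBS washes, and bound cells were lysed in 1% NP40.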

[3] = target: T3, L-selectin (Mus musculus) (UniProt P18337); experiment: In vitro inhibitory activity against sialyl Lewis X expressing HL60 cell binding Selectin L at 1 mM concentration; type: cell-based; conditions: HL-60
T3 sequence (whole entry): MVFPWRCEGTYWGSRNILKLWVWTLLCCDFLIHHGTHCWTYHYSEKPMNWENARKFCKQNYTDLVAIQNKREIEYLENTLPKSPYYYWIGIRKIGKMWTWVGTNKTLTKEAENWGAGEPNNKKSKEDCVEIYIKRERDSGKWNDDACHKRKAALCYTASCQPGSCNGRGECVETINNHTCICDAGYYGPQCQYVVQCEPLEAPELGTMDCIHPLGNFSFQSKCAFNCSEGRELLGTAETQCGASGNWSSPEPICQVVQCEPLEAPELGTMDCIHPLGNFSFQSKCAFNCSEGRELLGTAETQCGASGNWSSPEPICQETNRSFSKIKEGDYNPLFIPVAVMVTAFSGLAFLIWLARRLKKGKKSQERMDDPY

[4] = target: T4, P-selectin (Homo sapiens, UniProt P16109); experiment: In vitro inhibitory activity against sialyl Lewis X expressing HL60 cell binding Selectin P; type: cell-based, HL-60
T4 sequence (P16109 whole entry): T1 sequence (whole entry)

[5] = target: T5, E-selectin (Homo sapiens) (UniProt P16581); experiment: In vitro inhibitory activity against sialyl Lewis X expressing HL60 cell binding to recombinant human E-selectin at 16.3 mM concentration; type: cell-based; conditions: HL-60; in short: as §1
T5 sequence (whole entry): T2 sequence (P16581 whole entry)

[6] = target: T6, L-selectin (Mus musculus, UniProt P18337); experiment: In vitro inhibitory activity against sialyl Lewis X expressing HL60 cell binding Selectin L; type: cell-based, HL-60
T6 sequence (P18337 whole entry): T3 sequence (whole entry)

[7] = target: T3, L-selectin (Mus musculus); experiment: In vitro inhibitory activity against sialyl Lewis X expressing HL60 cell binding to Selectin L at 3 mM concentration; conditions: HL-60
[8] = target: T5, E-selectin (Homo sapiens); experiment: In vitro inhibitory activity against sialyl Lewis X expressing HL60 cell binding to recombinant human E-selectin at 20 mM concentration; type: cell-based; conditions: HL-60; in short: as §1
[9] = target: T1, P-selectin (Homo sapiens); experiment: In vitro inhibitory activity against sialyl Lewis X expressing HL60 cell binding Selectin P at 20 mM concentration; type: cell-based; conditions: HL-60
[10] = target: T1, P-selectin (Homo sapiens); experiment: In vitro inhibitory activity against sialyl Lewis X expressing HL60 cell binding Selectin P at 23 mM concentration; type: cell-based; conditions: HL-60
[11] = target: T1, P-selectin (Homo sapiens); experiment: In vitro inhibitory activity against sialyl Lewis X expressing HL60 cell binding Selectin P at 10 mM concentration; type: cell-based; conditions: HL-60
[12] = target: T3, L-selectin (Mus musculus); experiment: In vitro inhibitory activity against sialyl Lewis X expressing HL60 cell binding to Selectin L at 6 mM concentration; type: cell-based; conditions: HL-60
[13] = target: T5, E-selectin (Homo sapiens); experiment: In vitro inhibitory activity against sialyl Lewis X expressing HL60 cell binding to recombinant human E-selectin at 128 mM concentration; type: cell-based; conditions: HL-60; 18 mM; in the assay text read “18 mM” for “128 mM”; in short: as §1
[14] = target: T3, L-selectin (Mus musculus); experiment: In vitro inhibitory activity against sialyl Lewis X expressing HL60 cell binding Selectin L at 6 mM concentration; type: cell-based; conditions: HL-60
[15] = target: T3, L-selectin (Mus musculus); experiment: In vitro inhibitory activity against sialyl Lewis X expressing HL60 cell binding to Selectin L at 7 mM concentration; type: cell-based; conditions: HL-60
[16] = target: T3, L-selectin (Mus musculus); experiment: In vitro inhibitory activity against sialyl Lewis X expressing HL60 cell binding to Selectin L at 5 mM concentration; type: cell-based; conditions: HL-60
[17] = target: T3, L-selectin (Mus musculus); experiment: In vitro inhibitory activity against sialyl Lewis X expressing HL60 cell binding to Selectin L at 8 mM concentration; type: cell-based; conditions: HL-60

SMILES: O=C(O)CCC(NC(=O)c1ccc(-c2ccccc2O[C@H]2O[C@H](CO)[C@@H](O)[C@@H](O)[C@@H]2O)cc1)C(=O)O (stereo partly drawn)
inhibition [1]: 35%
IC50 [2]: 32 mM
inhibition [3]: 0%

SMILES: O=C(O)CC(NC(=O)c1ccc(-c2ccccc2O[C@H]2O[C@H](CO)[C@@H](O)[C@@H](O)[C@@H]2O)cc1)C(=O)O (stereo partly drawn)
inhibition [5]: 0%
IC50 [6]: 5 mM
IC50 [4]: 2 mM

SMILES: O=C(O)CCC(=O)c1ccc(-c2ccccc2O[C@H]2O[C@H](CO)[C@@H](O)[C@@H](O)[C@@H]2O)cc1
inhibition [7]: 0%
inhibition [8]: 40%
inhibition [9]: 0%

SMILES: N#CCc1cccc(-c2ccccc2O[C@H]2O[C@H](CO)[C@@H](O)[C@@H](O)[C@@H]2O)c1
IC50 [2]: 7 mM
IC50 [6]: 1.5 mM
inhibition [10]: 40%

SMILES: CC(C(=O)O)c1cccc(-c2ccccc2O[C@H]2O[C@H](CO)[C@@H](O)[C@@H](O)[C@@H]2O)c1 (stereo in doubt; 9s) [listing 1 of 2 here]
inhibition [11]: 30%
inhibition [12]: 0%

SMILES: O=C(NC(Cc1ccccc1)C(=O)O)c1ccc(-c2ccccc2O[C@H]2O[C@H](CO)[C@@H](O)[C@@H](O)[C@@H]2O)cc1 (stereo partly drawn)
IC50 [2]: 11.5 mM

SMILES: CC(=O)N[C@H]1[C@H]([C@H](O)[C@H](O)CO)O[C@@](O[C@H]2[C@@H](O)[C@@H](CO)O[C@@H](O[C@@H]([C@H](O[C@@H]3O[C@@H](C)[C@@H](O)[C@@H](O)[C@@H]3O)[C@H](C=O)NC(C)=O)[C@H](O)CO)[C@@H]2O)(C(=O)O)C[C@@H]1O [SIALYL LEWIS X]
IC50 [2]: 3 mM
IC50 [6]: 2 mM
IC50 [4]: 2 mM

SMILES: O=C(O)CNC(=O)c1cccc(-c2ccccc2O[C@H]2O[C@H](CO)[C@@H](O)[C@@H](O)[C@@H]2O)c1
inhibition [13]: 0%
inhibition [14]: 0%
inhibition [10]: 25%

SMILES: O=C(N[C@@H](Cc1ccccc1)C(=O)O)c1ccc(-c2ccccc2O[C@H]2O[C@H](CO)[C@@H](O)[C@@H](O)[C@@H]2O)cc1
inhibition [16]: 0%
IC50 [2]: 3.8 mM
inhibition [9]: 0%

SMILES: O=C(O)CC[C@H](NC(=O)c1cccc(-c2ccccc2O[C@H]2O[C@H](CO)[C@@H](O)[C@@H](O)[C@@H]2O)c1)C(=O)O
inhibition [16]: 15%
IC50 [2]: 15.8 mM

Now from value to molecule:

IC50 [2]: 20.2 mM
IC50 [4]: 12 mM
SMILES: Cc1ccc(OCC(=O)O)cc1-c1ccccc1O[C@H]1O[C@H](CO)[C@@H](O)[C@@H](O)[C@@H]1O

IC50 [2]: 20 mM
SMILES: CC(C(=O)O)c1cccc(-c2ccccc2O[C@H]2O[C@H](CO)[C@@H](O)[C@@H](O)[C@@H]2O)c1 (stereo in doubt; 9s) [listing 2 of 2 here]

IC50 [2]: 8 mM
inhibition [15]: 0%
IC50 [4]: 6.9 mM
SMILES: Cc1cc(-c2ccccc2O[C@H]2O[C@H](CO)[C@@H](O)[C@@H](O)[C@@H]2O)cc(C)c1OCC(=O)O

IC50 [2]: 4.9 mM
IC50 [6]: 17 mM
IC50 [4]: 4.9 mM
SMILES: O=C(O)COc1cccc(-c2ccccc2O[C@H]2O[C@H](CO)[C@@H](O)[C@@H](O)[C@@H]2O)c1

inhibition [17]: 0%
inhibition [8]: 0%
inhibition [9]: 0%
SMILES: Cc1c(OCC(=O)O)cccc1-c1ccccc1O[C@H]1O[C@H](CO)[C@@H](O)[C@@H](O)[C@@H]1O

Reference: ChEMBL document CHEMBL1128216, “Rational design and synthesis of small molecule, non-oligosaccharide selectin inhibitors: (alpha-D-mannopyranosyloxy)biphenyl-substituted carboxylic acids” (J Med Chem, 1995)
